Source: ChEMBL document CHEMBL4028913, “Discovery of Novel Potent VEGFR-2 Inhibitors Exerting Significant Antiproliferative Activity against Cancer Cell Lines” (J Med Chem, 2018)
Calls of active or inactive are those of the source. The calls are words filed in the database; no cut-off is given here.

Assays:
[1] = system: HUVEC; experiment: Growth inhibition of HUVEC after 72 hrs by CellTiter-Glo assay; format: functional, cell-based; conditions: Homo sapiens
Summary of the method: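 Cells in exponential phase seeded at 2000–4000 cells/well, then exposed 72 h at 37 °C, 5% CO2 with 0.1% final DMSO. Single-point screen at 10 μM final. […] Read-out was CellTiter-Glo luminescence.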

[2] = system: CCRF-CEM; experiment: Cytotoxicity against human CCRF-CEM cells after 48 hrs by SRB assay; format: functional
Summary of the method: (§1)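 NCI-60 panel; cells grown in RPMI 1640 with 5% FBS and 2 mM L-glutamine, plated at 5000–40 000 cells/well by doubling time, preincubated 24 h (37 °C, 5% CO2). Drug added at five concentrations, 1-log steps from 10−4 to 10−8 M, for 48 h. Fixed with TCA, stained with 0.4% SRB, absorbance read at 515 nm. Percent growth computed against time-zero and untreated controls; GI50, TGI and LC50 derived.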

[3] = system: A549; experiment: Cytotoxicity against human A549 cells after 48 hrs by SRB assay; format: functional; conditions: A549, 48 h; summary of the method: as §1
[4] = system: NCI-H226; experiment: Cytotoxicity against human NCI-H226 cells after 48 hrs by SRB assay; format: functional; conditions: NCI-H226, 48 h; summary of the method: as §1
[5] = system: NCI-H322M; experiment: Cytotoxicity against human NCI-H322M cells after 48 hrs by SRB assay; format: functional; summary of the method: as §1
[6] = system: SW-620; experiment: Cytotoxicity against human SW620 cells after 48 hrs by SRB assay; format: functional; conditions: SW-620, 48 h
Summary of the method: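 NCI-60 panel, five doses at 1-log steps from 10−4 to 10−8 M. Cells grown in RPMI 1640 with 5% FBS and 2 mM L-glutamine, seeded at 5000–40 000 cells/well and preincubated 24 h. Tz plates were TCA-fixed at drug addition. Drug exposure 48 h at 37 °C, then TCA fixation, 0.4% SRB stain and absorbance at 515 nm. GI50 taken from percent growth relative to Tz and control.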

[7] = system: Malme-3M; experiment: Cytotoxicity against human MALME-3M cells after 48 hrs by SRB assay; format: functional; summary of the method: as §1
[8] = system: NCI/ADR-RES; experiment: Cytotoxicity against human NCI-ADR-RES cells after 48 hrs by SRB assay; format: functional; summary of the method: as §1
[9] = system: Hs-578T; experiment: Cytotoxicity against human Hs 578T cells after 48 hrs by SRB assay; format: functional; summary of the method: as §1
[10] = system: Leukemia cell; experiment: Potency index, ratio of sorafenib GI50 to test compound GI50 for human leukemia cells; format: functional
Summary of the method: (§2)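 GI50 is the concentration giving 50% reduction in net protein increase relative to control. Potency index is the reference-drug GI50 divided by the test-compound GI50.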

[11] = Potency index, ratio of sorafenib GI50 to test compound GI50 for human ovarian cancer cells; format: functional, Ovarian cancer cell; summary of the method: as §2
[12] = Potency index, ratio of sunitinib GI50 to test compound GI50 for human non-small cell lung cancer cells; format: functional
[13] = Potency index, ratio of sorafenib GI50 to test compound GI50 for human colon cancer cells; format: functional, Colon cancer cell; summary of the method: as §2
[14] = Potency index, ratio of sorafenib GI50 to test compound GI50 for human CNS cancer cells; format: functional, CNS cancer cell; summary of the method: as §2
[15] = system: Melanoma cell; experiment: Potency index, ratio of sorafenib GI50 to test compound GI50 for human melanoma cells; format: functional; summary of the method: as §2
[16] = Potency index, ratio of sunitinib GI50 to test compound GI50 for human colon cancer cells; format: functional, Colon cancer cell; summary of the method: as §2
[17] = Potency index, ratio of sunitinib GI50 to test compound GI50 for human CNS cancer cells; format: functional, CNS cancer cell; summary of the method: as §2
[18] = Potency index, ratio of sunitinib GI50 to test compound GI50 for human prostate cancer cells; format: functional, Prostate cancer cell
[19] = system: NCI/ADR-RES; experiment: Potency index, ratio of sunitinib GI50 to test compound GI50 for human NCI-ADR-RES cells; format: functional; summary of the method: as §2
[20] = Potency index, ratio of test compound LC50 to sunitinib LC50 for human prostate cancer cells; format: functional, Prostate cancer cell
[21] = biological target: Receptor-type tyrosine-protein kinase FLT3 (Homo sapiens) (UniProt P36888); experiment: Inhibition of human Flt3 at 0.5 uM relative to control
Chain of Receptor-type tyrosine-protein kinase FLT3 (Homo sapiens) (P36888 whole entry): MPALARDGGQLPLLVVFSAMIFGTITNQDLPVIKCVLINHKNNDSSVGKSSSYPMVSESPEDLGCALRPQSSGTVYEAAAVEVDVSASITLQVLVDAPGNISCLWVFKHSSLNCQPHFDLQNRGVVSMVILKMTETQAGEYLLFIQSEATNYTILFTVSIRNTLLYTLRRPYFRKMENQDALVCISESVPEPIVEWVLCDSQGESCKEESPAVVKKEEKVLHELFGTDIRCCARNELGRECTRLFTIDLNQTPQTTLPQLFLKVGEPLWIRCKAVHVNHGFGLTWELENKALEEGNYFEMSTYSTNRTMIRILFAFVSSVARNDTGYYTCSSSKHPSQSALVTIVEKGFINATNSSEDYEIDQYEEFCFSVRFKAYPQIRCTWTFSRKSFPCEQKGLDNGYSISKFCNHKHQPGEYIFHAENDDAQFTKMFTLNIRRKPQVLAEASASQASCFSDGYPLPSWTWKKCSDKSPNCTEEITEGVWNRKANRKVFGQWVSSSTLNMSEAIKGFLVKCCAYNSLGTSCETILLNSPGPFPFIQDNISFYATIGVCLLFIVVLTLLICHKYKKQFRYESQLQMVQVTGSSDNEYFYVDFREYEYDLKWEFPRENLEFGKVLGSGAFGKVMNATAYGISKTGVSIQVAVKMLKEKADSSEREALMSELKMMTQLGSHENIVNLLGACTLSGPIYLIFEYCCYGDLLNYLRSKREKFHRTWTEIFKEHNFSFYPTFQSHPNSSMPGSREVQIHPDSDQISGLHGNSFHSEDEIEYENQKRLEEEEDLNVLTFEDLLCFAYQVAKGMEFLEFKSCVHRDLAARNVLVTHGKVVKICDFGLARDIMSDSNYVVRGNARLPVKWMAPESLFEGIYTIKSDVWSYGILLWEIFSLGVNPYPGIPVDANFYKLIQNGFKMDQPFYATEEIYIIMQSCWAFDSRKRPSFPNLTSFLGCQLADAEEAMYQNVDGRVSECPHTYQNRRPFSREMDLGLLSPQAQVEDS

[22] = biological target: STE20-like serine/threonine-protein kinase (Homo sapiens) (UniProt Q9H2G2); experiment: Inhibition of human SLK at 0.5 uM relative to control
Chain of STE20-like serine/threonine-protein kinase (Homo sapiens) (Q9H2G2 whole entry, looked up): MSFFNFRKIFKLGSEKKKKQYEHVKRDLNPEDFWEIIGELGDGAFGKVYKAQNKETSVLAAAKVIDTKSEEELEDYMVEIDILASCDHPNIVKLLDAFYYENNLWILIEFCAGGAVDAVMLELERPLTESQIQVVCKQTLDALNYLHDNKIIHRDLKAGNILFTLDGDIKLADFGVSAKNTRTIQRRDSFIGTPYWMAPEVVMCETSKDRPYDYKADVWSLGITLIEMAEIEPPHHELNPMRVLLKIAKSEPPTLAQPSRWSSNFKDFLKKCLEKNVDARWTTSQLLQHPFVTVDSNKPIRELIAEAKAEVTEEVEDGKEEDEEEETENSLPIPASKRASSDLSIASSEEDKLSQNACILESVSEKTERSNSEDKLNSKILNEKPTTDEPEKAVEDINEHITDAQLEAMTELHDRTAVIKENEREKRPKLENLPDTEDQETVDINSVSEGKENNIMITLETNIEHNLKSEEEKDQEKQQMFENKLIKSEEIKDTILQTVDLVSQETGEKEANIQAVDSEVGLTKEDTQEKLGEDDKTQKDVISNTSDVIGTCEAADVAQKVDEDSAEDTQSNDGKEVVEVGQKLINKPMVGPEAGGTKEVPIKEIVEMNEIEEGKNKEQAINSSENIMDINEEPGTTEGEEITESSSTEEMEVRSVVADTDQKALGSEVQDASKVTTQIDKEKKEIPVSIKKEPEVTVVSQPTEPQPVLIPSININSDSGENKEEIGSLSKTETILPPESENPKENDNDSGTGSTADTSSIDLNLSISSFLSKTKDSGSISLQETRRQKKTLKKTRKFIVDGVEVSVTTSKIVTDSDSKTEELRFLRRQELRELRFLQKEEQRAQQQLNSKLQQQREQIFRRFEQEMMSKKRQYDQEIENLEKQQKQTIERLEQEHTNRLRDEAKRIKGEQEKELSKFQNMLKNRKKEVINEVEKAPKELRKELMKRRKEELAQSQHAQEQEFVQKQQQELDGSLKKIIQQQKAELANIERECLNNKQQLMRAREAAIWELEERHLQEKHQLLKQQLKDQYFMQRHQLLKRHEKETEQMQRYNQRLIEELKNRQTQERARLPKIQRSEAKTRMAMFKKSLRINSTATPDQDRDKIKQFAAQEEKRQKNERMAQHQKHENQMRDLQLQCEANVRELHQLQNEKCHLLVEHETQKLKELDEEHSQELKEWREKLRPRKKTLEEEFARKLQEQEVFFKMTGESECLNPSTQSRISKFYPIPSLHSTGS

[23] = read-out: LC50 (the source's name)

COc1cc2ncnc(Oc3ccc(NC(=O)Nc4ccc(CN5CCOCC5)c(C(F)(F)F)c4)c4ccccc34)c2cc1OC
IC50 [1]: 630 nM | GI50 [2]: 1170 nM | TGI [2]: 40.7 µM | CC50 [2, 23]: > 100 µM | GI50 [3]: 550 nM | TGI [3]: 10.7 µM | CC50 [3, 23]: 81.3 µM | GI50 [4]: 70 nM | TGI [4]: 13.8 µM | CC50 [4, 23]: > 100 µM | GI50 [5]: 560 nM | TGI [5]: 15.1 µM | CC50 [5, 23]: 93.3 µM | GI50 [6]: 1100 nM | TGI [6]: 11.8 µM | CC50 [6, 23]: > 100 µM | GI50 [7]: 300 nM | TGI [7]: 1550 nM | CC50 [7, 23]: 5.75 µM | GI50 [8]: 760 nM | TGI [8]: 58.9 µM | CC50 [8, 23]: > 100 µM | GI50 [9]: 1120 nM | TGI [9]: 9.33 µM | CC50 [9, 23]: > 100 µM | RatioGI50 [10]: 3.9 - 9.5 | RatioGI50 [11]: 3.9 - 9.5 | RatioGI50 [12]: 5 - 7.7 | RatioGI50 [13]: 1.6 - 2.9 | RatioGI50 [14]: 1.6 - 2.9 | RatioGI50 [15]: 1.6 - 2.9 | RatioGI50 [16]: 1.1 - 3.7 | RatioGI50 [17]: 1.1 - 3.7 | RatioGI50 [18]: 1.5 | RatioGI50 [19]: 6.9 | RatioLC50 [20]: 1.7 | inhibition [21]: Active | inhibition [22]: Active
